# Assay outcomes deposited in PubChem by Sanford-Burnham Center for Chemical Genomics.
# Compounds with a hit are over-represented: about 0.72% of the library has one in this group of screens.
# mIAP inh: inhibitors of mouse IAP, primary screen, biochemical, luminescence, uHTS | intestinal alkaline phosphatase [Mus musculus] | purified mouse IAP, CDP-Star luminescence, 30 min | inhibition, % at 10 µM | 0.2% of 330,000 active;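 active means inhibition of at least 40% at 10 µM in the primary screen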;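 further: plate controls were DMSO with enzyme for no effect and no enzyme wells for full effect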
# hIAP act: human IAP activators, primary screen, biochemical, luminescence, uHTS; 0.16% of 330,000 active; Intestinal-type alkaline phosphatase (Homo sapiens), P09923; purified human IAP, CDP-Star luminescence, 30 min; stronger effect = higher value; 1 = vehicle-only enzyme, 0 = enzyme-free background; activation factor at 10 µM;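 active means activation factor of the enzyme at least 2-fold when tested at 20 µM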
# Target sequence (P09923 whole entry, looked up): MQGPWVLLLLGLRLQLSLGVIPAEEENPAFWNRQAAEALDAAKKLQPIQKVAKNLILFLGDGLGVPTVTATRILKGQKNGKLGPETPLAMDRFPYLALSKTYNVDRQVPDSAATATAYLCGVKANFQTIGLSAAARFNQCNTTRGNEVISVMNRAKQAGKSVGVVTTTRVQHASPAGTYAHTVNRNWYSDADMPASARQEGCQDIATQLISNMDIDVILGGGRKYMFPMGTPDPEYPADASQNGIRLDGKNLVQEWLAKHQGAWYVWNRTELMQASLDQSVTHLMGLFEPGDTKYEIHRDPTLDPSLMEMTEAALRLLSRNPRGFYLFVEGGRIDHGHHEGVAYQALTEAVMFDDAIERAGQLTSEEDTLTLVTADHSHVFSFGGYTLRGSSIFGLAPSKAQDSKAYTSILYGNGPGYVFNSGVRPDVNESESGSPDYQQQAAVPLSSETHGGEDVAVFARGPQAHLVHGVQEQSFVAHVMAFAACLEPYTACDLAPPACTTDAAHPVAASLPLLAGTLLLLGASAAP
# hIAP inh: human IAP inhibitors, primary screen, biochemical, luminescence, uHTS; 0.12% of 330,000 active; Intestinal-type alkaline phosphatase (Homo sapiens), P09923; purified IAP, CDP-Star luminescence, 30 min; inhibition, % at 10 µM;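 active means inhibition reaching a set limit with compound at 10 µM in the primary screen, cut at about 35% in these data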;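 further: plate controls were DMSO wells with enzyme for no effect and no-enzyme buffer wells for full effect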
# bIAP act: bovine intestinal alkaline phosphatase activators, primary screen, biochemical, bovine IAP, CDP-star luminescence | alkaline phosphatase, intestinal [Bos taurus] | 0.17% of 200,000 active | activation factor at 20 µM | AID 1016, 2008 | purified bovine IAP, 30 min; stronger effect = higher value; fold of DMSO-control signal, blank-subtracted;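 active means activation factor of 2 or more at 20 µM, a signal rise over negative controls twice the positive control's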
# mIAP activ: activators of mouse IAP, primary screen, biochemical, luminescence, uHTS; intestinal alkaline phosphatase [Mus musculus]; muIAP, CDP-Star luminescence, 30 min; stronger effect = higher value; 1 = vehicle-only enzyme signal, 0 = enzyme-free wells; activation factor at 10 µM; 0.24% of 330,000 active;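 active means activation factor of at least 2 at 20 µM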
#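 System: mouse IAP enzyme. Reagent: CDP-Star chemiluminescent phosphatase substrate. Benchmarks: DMSO wells, no-enzyme wells. Times: 30 min enzyme-substrate-compound incubation at room temperature. Detection: luminescence from enzymatic CDP-Star hydrolysis. Doses: test compounds delivered from DMSO solution.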
# bIAP inhibitor: bovine intestinal alkaline phosphatase inhibitors, primary screen, selectivity assay for TNAP inhibitor project, biochemical, bovine IAP, CDP-star luminescence. inhibition, % at 20 µM. purified bovine IAP, 30 min. AID 1019, 2008. alkaline phosphatase, intestinal [Bos taurus]. 190,000 tested, under 10 active;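 active means over 50% inhibition of intestinal alkaline phosphatase at 20 µM in the single-dose screen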
#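 System: Purified bovine intestinal alkaline phosphatase (IAP) enzyme | Input: IAP diluted 1/65,000,000 in the well | Also added: CDP-star chemiluminescent phosphatase substrate, 30 µM final | Dosing: 20 µM single dose | Times: Enzyme reaction for 30 min at room temperature | Detection: Luminescence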
# mIAP inh confirm: inhibitors of mouse IAP, confirmation, biochemical, luminescence, single concentration | 4.7% of 11,000 active | shares compounds with mIAP inh | purified mouse IAP, CDP-Star luminescence, 30 min | inhibition, % at 10 µM;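 active means inhibition of at least 40% at 10 µM in either of the two replicates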;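 further: plate controls were DMSO wells with enzyme for no effect and buffer wells lacking enzyme for full effect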
# Numbers without * were called inactive; i = inactive; nt = no result shown.
SMILES,mIAP inh,hIAP act,hIAP inh,bIAP act,mIAP activ,bIAP inhibitor,mIAP inh confirm
CCCCC(=O)NC(=S)NNC(=O)CCc1ccccc1,13,1.6,-59,nt,0.87,nt,nt
COc1ccc(CC(=O)NNC(=O)c2cc(C)[nH]n2)cc1,21,1.4,-43,nt,0.79,nt,nt
CSC1=NSC2=NC(=O)/C(=C/c3coc4ccc(O)cc4c3=O)C(=N)N12,56*,1,-4,0.6,0.44,37,55*
O=C(Nc1cccc(-c2nc3ccccc3o2)c1)c1ccc(N2C(=O)C3C4C=CC(C4)C3C2=O)cc1 (stereo unspecified),1,1.1,-6,1,0.99,0,nt
CC1=C(C#N)C(=O)NC(=O)/C1=C/c1ccc(-c2ccc(S(N)(=O)=O)cc2)o1,54*,0.83,16,1,0.46,-4,70*
COC(=O)c1ccccc1NCc1cc(=O)oc2cc(O)c(O)cc12,44*,0.74,26,nt,0.56,nt,44*
Cc1ccc(S(=O)(=O)N2CCCCC2)cc1C(=O)OC1CCCCC1=O (stereo unspecified),-7,1.1,-5,nt,1.1,nt,nt
Cn1c(N=Nc2ccccc2)nc2ccccc21,14,1,-1,0.5,0.85,nt,nt
O=C(NCCCN1CCOCC1)C(=O)N/N=C/c1ccccc1Cl,5,0.86,14,nt,0.95,nt,nt
COC(=O)Nc1ccc(S(=O)(=O)Nc2ccc(C)cc2)cc1,nt,nt,nt,0.9,nt,6,nt
CC[C@H](C)[C@@H](C(=O)NCCCCCCCCCCC(=O)N1CCN(C(=O)OC(C)(C)C)CC1)n1cc(CCCCN=C(NC(=O)OC(C)(C)C)NC(=O)OC(C)(C)C)nn1,-125,0.94,6,nt,2.3*,nt,-128
O=c1nc(Nc2ccc(Br)cc2)sc2ccc([N+](=O)[O-])cc12,6,1.1,-10,nt,0.94,nt,nt
COc1cc(/C=C/[N+](=O)[O-])ccc1OC(=O)c1cc2ccccc2oc1=O,58*,1.2,-16,nt,0.42,nt,49*
O=C(Nc1ccccc1)Nc1cc(Cl)cc(Cl)c1,-384,1.2,-19,0.9,4.8*,12,-241
Cc1nc(SC(C)C(=O)c2c(N)n(C)c(=O)n(C)c2=O)c2c(C)c(C)sc2n1 (stereo unspecified),4,0.92,8,nt,0.96,nt,nt
CCN(Cc1ccccc1)C(c1cc2cc(C)ccc2[nH]c1=O)c1nnnn1CCOC (stereo unspecified),56*,1.1,-13,0.8,0.44,16,57*
O=C(Nc1ccc(C(=O)N2CCCCC2)cc1)Nc1cccc(Cl)c1,-171,1.5,-49,nt,2.7*,nt,-139
CCc1cc(Cn2nc(-c3ccccc3)cc2C(=O)NCc2cccc(Br)c2)on1,i,0.93,7,nt,6.6*,nt,-180
CC(=O)c1cccc(NC(=S)NC2CCCCCCC2)c1,-14,1.1,-8,nt,1.1,nt,nt
N#Cc1cccc(NC(=O)CCNS(=O)(=O)c2ccc3[nH]c(=O)oc3c2)c1,75*,0.83,17,nt,0.25,nt,75*
Oc1ccc(-c2csc(Nc3cccc4ccccc34)n2)cc1O,63*,0.68,32,nt,0.37,nt,80*
CCNC(=S)N1C2CCC1CC(NC(=O)Nc1ccc(C(=O)OCC)cc1)C2 (stereo unspecified),-56,0.92,8,1.1,1.6,-12,nt
CCN1C[C@@H]2[C@@H]3C(=O)N(Cc4ccccc4)C(=O)[C@@H]3[C@](Cc3ccccc3)(C(=O)OC)N2C1=NC,1,nt,nt,nt,0.99,nt,nt
COc1ccc(CNc2ncnc3c2[nH]c2ccccc23)cc1,-206,1.6,-64,nt,3.1*,nt,-171
O=C(COC(=O)c1cc(Br)ccc1O)Nc1ccc2c(c1)OCO2,5,0.97,3,nt,0.95,nt,nt
SMILES,mIAP inh,hIAP act,hIAP inh,bIAP act,mIAP activ,bIAP inhibitor,mIAP inh confirm
COc1cccc(NC(=O)NC2CCCc3ccccc32)c1 (stereo unspecified),-184,1,0,1.1,2.8*,-9,-174
Cc1ccc(/C=C/C2=Cc3c(sc(NC(=O)CSc4n[nH]c(N)n4)c3C#N)C(C)(C)C2)o1,47*,1.2,-16,0.9,0.53,12,51*
Cc1nc(N)sc1-c1csc(Nc2ccc(S(N)(=O)=O)cc2)n1,67*,1.1,-10,nt,0.33,nt,68*
CN(c1cccc(NC(=O)Nc2cccc(Cl)c2)c1)S(C)(=O)=O,-273,1.1,-13,0.9,3.7*,7,-147
O=C(Cn1c(-c2ccccc2Cl)nc2ccccc21)Nc1cccc(Cl)c1,-183,0.95,5,1.1,2.8*,-12,-151
Cc1c(Cl)cccc1NC(=S)NCCC(c1ccccc1)c1ccccc1,-312,0.97,3,0.8,4.1*,16,-375
CC1Cc2ccccc2N1C(=O)c1nn(C)cc1Br (stereo unspecified),-1,0.97,3,0.5,1,nt,nt
CCCCCCn1ccc(=N)cc1,-1,1.1,-15,0.9,1,11,nt
O=C(CN(C(=O)CNC(=O)c1ccco1)c1ccccc1F)NC1CCCCC1,1,1.1,-11,nt,0.99,nt,nt
O=C(N/N=C/c1ccc(OC(=O)c2ccccc2Cl)cc1)c1cc(O)cc(O)c1,47*,1,-4,nt,0.53,nt,61*
CCOc1ccc(NC(=S)N2CCN(S(=O)(=O)c3ccc(OC)cc3)CC2)cc1,-8,1.3,-34,nt,1.1,nt,nt
CCn1c(CSc2nc3ccccc3s2)nnc1SCC(=O)c1ccc(O)c(O)c1,44*,0.99,1,0.9,0.56,9,47*
CCOc1ccc(N2CCc3c(C)nc(SC)nc32)cc1,9,0.94,6,1,0.91,-4,nt
C=CCc1ccc(OCc2ccc(C(=O)Nc3ccc(NC(C)=O)cc3)o2)c(OC)c1,1,1.2,-16,nt,0.99,nt,nt
CCOc1ccccc1NC(=O)CN1CCC(NC(=O)Nc2ccccc2)CC1,-249,1.8,-81,nt,3.5*,nt,-199
